Sampled rows, rich in hits. Any-hit rate of the full collection: about 3%.
SENP7 inh: inhibitors of human SENP7 protease; 1.5% of 330,000 active; recombinant SENP7, Z-RLRGG-aminoluciferin luminescence, 40 min; inhibition, % at 5 µM; Q9BQF6;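 active = inhibition above about 50% at the single test dose, limit read from the data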;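 also: plate controls were DMSO with enzyme for no effect and no enzyme buffer wells for full effect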
UBC13 inh: human UBC13 polyubiquitination inhibition. P61088. UBC13 polyubiquitin chain formation, TR-FRET. inhibition, % at 20 µM. 0.47% of 330,000 active; in the data active = inhibition above about 45%, passing the limit was not always enough; inconclusive = no clear call, values can overlap the other calls
Target sequence (P61088 whole entry, looked up): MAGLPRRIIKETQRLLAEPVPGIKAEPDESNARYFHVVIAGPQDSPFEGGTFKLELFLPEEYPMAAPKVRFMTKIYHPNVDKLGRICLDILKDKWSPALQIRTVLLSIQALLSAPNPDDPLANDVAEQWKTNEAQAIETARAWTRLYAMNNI
SENP8 block-1: blocks human SENP8 cleavage of Nedd8 substrate; recombinant SENP8, Nedd8 substrate fluorescence; inhibition, % at 20 µM; 0.64% of 360,000 active; AID 602440; in the data active = inhibition mostly above about 40%, no sharp cut-off; inactive = mostly below about 27%
Target sequence (Q96LD8 whole entry, looked up): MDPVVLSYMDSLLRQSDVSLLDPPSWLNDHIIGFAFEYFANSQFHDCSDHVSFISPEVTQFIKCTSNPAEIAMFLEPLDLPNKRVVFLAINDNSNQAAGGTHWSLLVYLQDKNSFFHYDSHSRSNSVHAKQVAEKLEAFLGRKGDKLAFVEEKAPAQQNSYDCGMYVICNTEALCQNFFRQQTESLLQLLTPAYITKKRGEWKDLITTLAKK
SENP6 block: SENP6 protease inhibition; Q9GZR1; Recombinant SENP6 catalytic domain, aminoluciferin luminescence; inhibition, % at 10 µM; 1.8% of 330,000 active; AID 2599;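 active = inhibition above about 50% at the single tested dose, limit read from the data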;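 also: plate controls were DMSO wells with enzyme for no effect and DMSO wells lacking enzyme for full effect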
Apaf1 inhib: inhibitors of human Apaf-1 apoptosome; 0.71% of 330,000 active; O14727; AID 489030; reconstituted apoptosome caspase-3 activity, DEVD-Rh110 fluorescence; inhibition, % at 20 µM; active = inhibition of at least 40% at 20 µM;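 also: plate controls were DMSO wells for no effect and DEVD-CHO caspase inhibitor wells for full effect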
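Material: biochemical Apaf-1 apoptosome reconstitution. Medium: Hepes buffer, pH 7.5. Also added: cytochrome c activation, bis-DEVD rhodamine 110 substrate. Timing: 30 min compound preincubation, 50 min activation, room temperature. Measured by: rhodamine 110 fluorescence at Ex 480/Em 540 nm.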
SENP8 block-2: inhibitors of human SENP8 protease | AID 2540 | Q96LD8 | 1.2% of 330,000 active | inhibition, % at 10 µM | purified SENP8, Z-RLRGG-aminoluciferin cleavage, luminescence; in the data active = inhibition above about 50%
Casp3 UBC13 ctr: counter-screen for UBC13 inhibitors: human caspase-3 inhibition; 4% of 1,400 active; shares compounds with UBC13 inh; Recombinant caspase-3, Caspase-Glo 3/7 luminescence, 60 min; inhibition, % at 20 µM;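 active = mean inhibition across replicates above about 26%, limit read from the data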;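 also: plate controls were DMSO with caspase-3 for no effect and DMSO wells lacking enzyme for full effect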
UBC13 conf: confirmation of human UBC13 polyubiquitin inhibitors; inhibition, % at 10 µM; shares compounds with UBC13 inh; 68% of 1,400 active; UBC13 polyubiquitination, TR-FRET, biochemical; in the data active = inhibition above about 45%; inconclusive = no clear call, values can overlap the other calls
Active calls of the source: *; i = inactive; ? = inconclusive; . = no result given.

SMILES	SENP7 inh	UBC13 inh	SENP8 block-1	SENP6 block	Apaf1 inhib	SENP8 block-2	Casp3 UBC13 ctr	UBC13 conf
COc1ccc(CN2C(=O)c3cccc4cccc2c34)cc1F	-1.6	64.4*	-286.0	-10.8	11.7	-8.8	0.5	62.4*
C#CCOCCOCCOCCNc1nc(N2CCN(C(=O)CCCCCCCCCCNC(=O)[C@H](CCCCN)n3cc(CCCC(=O)O)nn3)CC2)nc(N2CCN(C(=O)CCCCCCCCCCNC(=O)[C@H](CCCN=C(N)N)n3cc(C[C@@H](C)CC)nn3)CC2)n1	4.8	123.1*	22.6	-26.1	76.2*	-18.1	-1.3	126.2*
CCOC(=O)c1cc(-c2ccc(OC)cc2)nc2c1c(C)nn2CCC#N	-4.6	52.7*	-300.2	-18.9	18.5	-15.5	0.4	?
CC(C)(C)OC(=O)N1CCC(CC2CC(c3cccc(Br)c3)=NO2)(C(=O)NCC2CCCCC2)CC1 (centres undefined)	-5.6	-9.8	.	-8.8	21.4	0.6	.	.
CC(On1c(-c2ccccc2)nc2ccc(Cl)cc21)C(=O)O (centres undefined)	10.1	-4.0	12.5	-14.1	-2.0	4.0	.	.
O=C(Nc1ccc(F)cc1)c1ccc2snnc2c1	1.9	2.0	1.9	-0.6	-3.4	4.1	.	.
C#CCOCCOCCOCCNc1nc(N2CCN(C(=O)[C@H](Cc3ccc(O)cc3)n3cc([C@@H](N)CC(C)C)nn3)CC2)nc(N2CCN(C(=O)[C@H](Cc3cc4ccccc4[nH]3)n3cc([C@@H](N)CC(C)C)nn3)CC2)n1	18.8	80.2*	.	-27.3	27.3	-21.1	-4.4	62.2*
O=C(/C=C/[C@H]1O[C@@H](n2cnc3c(NC(=O)c4ccccc4)ncnc32)[C@H](O)[C@@H]1O)NCc1cccs1	.	.	26.1	.	.	.	.	.
COCCn1c(SCC(N)=O)nc2c(c1=O)SC(C)C2 (centres undefined)	18.1	48.6*	15.8	-4.3	4.5	1.4	-3.8	-3.5
CC(C)c1ccc(OCC(=O)NNC(=S)NC(=O)C2CC2)cc1	3.8	61.8*	2.9	-2.4	6.5	-0.9	-1.4	98.6*
O=C(Nc1nccs1)c1cc(-c2ccccc2)nn1-c1ccccc1	1.2	6.9	-62.5	6.7	0.5	-5.0	.	.
CC1(c2nc3ccccc3[nH]2)CCCC2=Nc3ccccc3CN21 (centres undefined)	.	.	7.7	.	.	.	.	.
Cn1c(=O)cc(SCC(=O)NCCCN2CCN(c3ccc(F)cc3)CC2)c2ccccc21	-9.8	81.5*	-18.6	-11.1	12.5	-2.1	-2.3	?
CC(C)(C)c1cc(NCCCn2ccnc2)n2ncc(-c3ccccc3)c2n1	2.5	60.7*	-406.7	-19.9	30.6	-8.5	-0.2	55.2*
NC(=S)N=Nc1c(O)n(CCCl)c2ccc(Br)cc12	-4.4	58.5*	49.6*	-25.9	-2.0	-5.3	-0.8	30.1
CCCCCCCCC(=O)N1CCN(c2cc3c(cc2F)c(=O)c(C(=O)O)cn3CC)CC1	1.2	45.9*	-292.1	-6.6	10.6	-5.4	1.4	15.9
COc1ccc(-n2nnc3c(=O)n(CC(=O)Nc4ccc5c(c4)OCCO5)cnc32)cc1OC	-10.3	7.2	-74.4	-7.2	-16.2	3.5	.	.
COc1ccc(-c2c(-c3ccc(C#N)cc3)oc(=O)c3cc(OC)c(OC)cc23)cc1	-0.2	45.4*	-487.9	8.1	11.0	-6.1	-0.4	24.4
CCCCCCN1CCN(C2CN(C3CCCCC3)S(=O)(=O)C2)CC1 (centres undefined)	.	.	11.4	.	.	.	.	.
CC1(C(=O)Nc2nccs2)CCN1C(=O)CC(c1ccccc1)c1ccccc1 (centres undefined)	.	.	16.1	.	.	.	.	.
